One molecule from ChEMBL document CHEMBL4665889, “Design, Synthesis, and Pharmacological Characterization of a Neutral, Non-Prodrug Thrombin Inhibitor with Good Oral Pharmacokinetics” (J Med Chem, 2020) can be followed below.

For one data set, the system named is Rattus norvegicus. Briefly: Antithrombotic activity in HsdCpd:WU rat thrombosis model with venous stasis assessed as reduction in thrombus weight at 1 to 10 mg/kg, po dosed 90 mins before thrombus induction measured after 15 mins. Particulars: dose mg/kg 1-10, time 105.0 min. The format is functional, organism-based. The method in brief:
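Anesthetized rats, n = 6−10 per dose group. Compound in PEG/water/glycerol or vehicle given by gavage 90 min before induction. Two loose sutures placed on vena cava below left renal vein; thromboplastin 0.5 mg/kg iv into femoral vein, sutures tied after 15 s. Segment removed 15 min later and thrombus weighed.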

Data set [1] can be described thus: Half life in Wistar Hannover rat at 0.3 to 0.5 mg/kg, iv by LC-MS/MS analysis. The data set is classed as ADME, organism-based. Particulars: in vivo, dose 0.3-0.5 mg/kg, time <=24 hrs. The method in brief: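 Male Wistar Hannover rats, catheterized under isoflurane; one day later iv injection into lateral tail vein at 0.3 to 0.5 mg/kg in plasma containing 2% DMSO. Blood sampled via catheter from 0.033 to 24 h. Plasma precipitated with acetonitrile, analysed by LC-MS/MS (10 mM ammonium acetate pH 3.0/acetonitrile gradient). PK parameters calculated from plasma concentrations.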

The target of the next data set is Prothrombin (Rattus norvegicus, UniProt P18292). Briefly: Inhibition of thrombin in rat plasma. The data set is classed as cell-free.
Data set [2] deals with Coagulation factor XI (Homo sapiens) (UniProt P03951). Description: Inhibition of purified human plasma factor-11a up to 20 uM using Boc-Glu(OBzl)-Ala-Arg-AMC substrate incubated for 30 mins by fluorescence based assay. Particulars: dose microM <=20, time 30.0 min. The essentials:
(§1)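 Final levels: thrombin 0.02 nM; FXa 1.3 nM; FXIa 0.15 nM; plasmin 1.2 nM (substrate 50 μM); tPA 2 nM; kallikrein 0.2 nM; trypsin 0.1 nM; other AMC substrates 5 μM. FVIIa 0.5 pM coupled with tissue factor, factor X 12 nM, FXa substrate 50 μM.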

Data set [3] can be described thus: Toxicity in HsdCpd:WU rat model of arteriovenous shunt model assessed as prolongation of bleeding time at 0.6 to 6 mg/kg/hr, iv. The format is organism-based. Particulars: in vivo, dose 0.6-6 mg/kg/hr.
Data set [4] is described as follows: Oral bioavailability in Wistar Hannover rat at 1 mg/kg by LC-MS/MS analysis. The format is ADME, organism-based. Particulars: in vivo, time <=24 hrs. The essentials: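 Catheterized male Wistar Hannover rats dosed by gavage at 1 mg/kg in 10% ethanol/40% PEG/50% water. Blood taken via catheter at 0.083 to 24 h. Plasma precipitated with acetonitrile and analysed by LC-MS/MS. Bioavailability derived against iv dosing at 0.3 to 0.5 mg/kg.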

Another data set relates to Plasma. Briefly: Anticoagulation activity in human plasma assessed as drug level causing doubling of prothrombin time incubated for 3 mins. The data set is classed as functional. Particulars: 0.05 h. The essentials: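 Citrated human plasma (0.11 M citrate 1:9, spun ~4000g 15 min) incubated with compound at 37 °C for 3 min. Clotting started with thromboplastin and time to coagulation recorded. Value is the concentration doubling clotting time (PT or aPTT).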

In data set [5] the target is Plasminogen (Homo sapiens) (UniProt P00747). Description: Inhibition of purified human plasma plasmin up to 20 uM using MeOSuc-Ala-Phe-Lys-AMC substrate incubated for 30 mins by fluorescence based assay. Particulars: dose microM <=20, time 30.0 min. The method in brief: as §1
Data set [6] deals with T1, Nuclear receptor subfamily 1 group I member 2 (Homo sapiens, UniProt O75469).
T1 sequence (O75469 whole entry): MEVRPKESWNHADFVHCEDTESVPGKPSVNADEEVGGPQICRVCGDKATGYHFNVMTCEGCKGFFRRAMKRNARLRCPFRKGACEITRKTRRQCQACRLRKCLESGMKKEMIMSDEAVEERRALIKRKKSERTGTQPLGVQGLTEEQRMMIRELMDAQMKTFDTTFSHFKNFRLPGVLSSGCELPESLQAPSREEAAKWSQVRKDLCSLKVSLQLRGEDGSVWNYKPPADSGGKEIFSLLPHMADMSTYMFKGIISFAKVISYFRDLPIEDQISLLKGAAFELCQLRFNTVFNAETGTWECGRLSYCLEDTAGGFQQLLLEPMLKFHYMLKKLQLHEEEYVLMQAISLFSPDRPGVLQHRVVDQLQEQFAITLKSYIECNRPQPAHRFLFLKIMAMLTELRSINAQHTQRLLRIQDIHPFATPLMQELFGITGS
Briefly: Activation of human PXR expressed in human HepG2 cells. The format is ADME, cell-based. The method in brief:
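HepG2 cells transiently co-transfected with human PXR and a luciferase reporter under the human CYP3A4 promoter, 48 h before readout. 24 h after seeding, 1:3 serial dilutions (2 nM to 50 μM, 0.5% DMSO) added. Luminescence normalized to rifampicin (100%) and DMSO (0%). MEC is the lowest concentration raising signal above 4-fold SD of DMSO background.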

The nature of data set [7]: Protein binding in rat plasma. The data set is classed as ADME, cell-free. Particulars: read-out: PPB (converted).

pIC50: −log10 of the molar value. Calls of active or inactive are those of the source. No cut-off for these calls is given here.

Sequence of Coagulation factor XI (Homo sapiens) (P03951 19-387 limits assumed): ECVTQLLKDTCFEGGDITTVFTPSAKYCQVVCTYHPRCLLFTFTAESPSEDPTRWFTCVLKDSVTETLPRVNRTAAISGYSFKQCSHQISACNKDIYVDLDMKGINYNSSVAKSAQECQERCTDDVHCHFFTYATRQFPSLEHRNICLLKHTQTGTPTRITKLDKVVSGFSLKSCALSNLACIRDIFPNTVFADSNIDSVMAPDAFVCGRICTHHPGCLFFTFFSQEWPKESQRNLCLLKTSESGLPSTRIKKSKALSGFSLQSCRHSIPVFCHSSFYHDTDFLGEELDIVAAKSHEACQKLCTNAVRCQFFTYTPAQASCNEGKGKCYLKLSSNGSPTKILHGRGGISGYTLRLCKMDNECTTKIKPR
Sequence of Coagulation factor XI (Homo sapiens) (P03951 388-625 limits assumed): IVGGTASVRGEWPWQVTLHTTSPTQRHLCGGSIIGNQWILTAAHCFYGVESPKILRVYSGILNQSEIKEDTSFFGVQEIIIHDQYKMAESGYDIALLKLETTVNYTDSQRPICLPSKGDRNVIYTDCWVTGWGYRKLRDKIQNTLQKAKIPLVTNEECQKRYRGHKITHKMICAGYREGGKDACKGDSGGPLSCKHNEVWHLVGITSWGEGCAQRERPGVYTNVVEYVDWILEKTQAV
Sequence of Plasminogen (Homo sapiens) (P00747 97-580 limits assumed): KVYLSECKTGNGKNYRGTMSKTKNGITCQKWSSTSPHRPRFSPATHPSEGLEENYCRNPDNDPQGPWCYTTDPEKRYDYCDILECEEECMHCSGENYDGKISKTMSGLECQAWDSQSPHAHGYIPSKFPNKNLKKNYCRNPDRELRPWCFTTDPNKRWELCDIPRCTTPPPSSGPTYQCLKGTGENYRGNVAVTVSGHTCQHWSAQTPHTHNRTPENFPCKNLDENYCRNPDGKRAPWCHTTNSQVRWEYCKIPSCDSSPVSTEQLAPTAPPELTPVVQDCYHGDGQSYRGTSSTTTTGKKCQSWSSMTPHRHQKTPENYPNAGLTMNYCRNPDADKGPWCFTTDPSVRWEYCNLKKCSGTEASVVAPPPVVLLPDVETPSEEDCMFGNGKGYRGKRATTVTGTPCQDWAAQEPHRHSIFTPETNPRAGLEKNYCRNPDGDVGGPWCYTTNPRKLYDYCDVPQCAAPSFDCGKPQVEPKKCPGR
Sequence of Plasminogen (Homo sapiens) (P00747 581-810 limits assumed): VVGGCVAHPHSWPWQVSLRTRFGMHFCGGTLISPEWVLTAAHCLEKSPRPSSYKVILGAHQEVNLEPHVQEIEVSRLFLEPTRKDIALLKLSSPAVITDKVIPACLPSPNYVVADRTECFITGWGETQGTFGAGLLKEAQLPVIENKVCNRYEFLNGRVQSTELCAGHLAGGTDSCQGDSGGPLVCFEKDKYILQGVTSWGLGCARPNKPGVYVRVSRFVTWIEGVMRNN

Regarding `COc1cc(C(=O)N2C[C@H](C)OC[C@@H]2CCO)cc2nc(N[C@H](CF)c3cccc(Cl)c3)oc12`, in the data set on Rattus norvegicus, the Activity result is “Dose-dependent effect”. The same molecule gave a half-life in [1] of 1.4 h. This molecule also gave a pIC50 against Prothrombin of 8.00. Also, the inhibition result in [2] and in data set [5] was “inactive” each time. The “fold change (FC)” value in data set [3] was below 2. Further, the bioavailability in data set [4] is 38%. Also, in the data set with Plasma, the 2PT came out at 1.1 µM. This molecule displayed an MEC in data set [6] of 1.9 µM. Also, in data set [7], the fraction unbound was 0.22.
